Series [1] deals with Human alphaherpesvirus 1. Kind of series: Antiviral activity against Herpes simplex virus 1 KOS infected in primary rabbit kidney cells assessed as inhibition of virus-induced cytopathogenicity. Type of series: functional. Particulars: Human alphaherpesvirus 1, KOS. (Cytopathic effects are the visible damage that an infection or toxin causes in cultured cells.)
Series [2] deals with Human alphaherpesvirus 1. Nature of the series: Antiviral activity against Herpes simplex virus 1 KOS infected in human skin fibroblasts primed with interferon and superinduced with cyclohexamide and actinomycin D assessed as inhibition of virus-induced cytopathogenicity. Type of series: functional. The conditions noted are these: Human alphaherpesvirus 1, KOS.
Series [3] has as its system Vesicular stomatitis virus. Kind of series: Antiviral activity against Vesicular stomatitis virus infected in human skin fibroblasts primed with interferon and superinduced with cyclohexamide and actinomycin D assessed as inhibition of virus-induced cytopathogenicity. It counts as functional, organism-based.
In series [4] the test system is Vesicular stomatitis virus. Kind of series: Antiviral activity against Vesicular stomatitis virus infected in primary rabbit kidney cells assessed as inhibition of virus-induced cytopathogenicity. It counts as functional, organism-based.
Series [5] can be described thus: Cytotoxicity against mouse L cells assessed as suppression of replication at 10^-3 M. It counts as cell-based. The conditions noted are these: l929, 1000 µM.
The nature of series [6]: Ratio of I50 for DNA synthesis in primary rabbit kidney cells by [3H]-dT incorporation assay to MIC50 for Herpes simplex virus 1 KOS. The gist of the method: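 DNA synthesis in uninfected PRK cells measured by [3H]-dT incorporation. The concentration giving 50% reduction is set against the concentration giving 50% reduction in herpes virus cytopathogenicity.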
A short description of series [7]: Cytotoxicity against mouse L cells assessed as suppression of replication. The conditions noted are these: l929. It counts as cell-based.

Converted amounts (≈) assume the structure as drawn. The source made the active and inactive calls. No cut-off for these calls is given here.

Consider 14 compounds from ChEMBL document CHEMBL3244322, “5-O-Alkylated derivatives of 5-hydroxy-2'-deoxyuridine as potential antiviral agents. Anti-herpes activity of 5-propynyloxy-2'-deoxyuridine” (J Med Chem, 1978).

For the compound `O=c1[nH]c(=O)n([C@H]2C[C@H](O)[C@@H](CO)O2)cc1OCc1ccccc1`, the MIC in the series with Human alphaherpesvirus 1 [1] is > 120 µM; in the series with Human alphaherpesvirus 1 [2], > 450 µM. Also, the inhibition result in series [3] and in series [4] was “inactive” throughout.

Turning to `O=C(O)COc1cn([C@H]2C[C@H](O)[C@@H](CO)O2)c(=O)[nH]c1=O`, in the series with Human alphaherpesvirus 1 [1], the MIC was > 600 µM. The inhibition entry in series [3] and in series [4] was “inactive” each time.

As to `NC(=O)COc1cn([C@H]2C[C@H](O)[C@@H](CO)O2)c(=O)[nH]c1=O`, the MIC in the series with Human alphaherpesvirus 1 [1] turned out to be 140 µM (≈ 42.2 µg/mL); in the series on Human alphaherpesvirus 1 [2], 260 µM (≈ 78.3 µg/mL). Also, the inhibition result in series [3] and in series [4] was “inactive” throughout.

For `O=c1[nH]c(=O)n([C@H]2C[C@H](O)[C@@H](CO)O2)cc1OCc1ccc([N+](=O)[O-])cc1`, the MIC in the series on Human alphaherpesvirus 1 [1] is > 260 µM; with Human alphaherpesvirus 1 [2], > 520 µM. In addition, the inhibition entry in series [3] and in series [4] was “inactive” throughout.

Consider `O=c1[nH]c(=O)n([C@H]2C[C@H](O)[C@@H](CO)O2)cc1O`, for which the figures for the MIC with Human alphaherpesvirus 1 [1] and in the series with Human alphaherpesvirus 1 [2] were 16 µM (≈ 3.91 µg/mL) and 3.5 µM (≈ 0.855 µg/mL), respectively.

On to `C#CCOc1cn([C@H]2C[C@H](O)[C@@H](CO)O2)c(=O)[nH]c1=O`, for which the MIC with Human alphaherpesvirus 1 [1] turned out to be 2.6 µM (≈ 0.734 µg/mL); in the series on Human alphaherpesvirus 1 [2] it was 3.5 µM (≈ 0.988 µg/mL). The inhibition entry in series [3] and in series [4] was “inactive” in each case. For the same compound, the Activity entry in series [5] was “Non-toxic”. Further, in series [6], the Ratio worked out at 150.

Turning to `O=c1[nH]c(=O)n([C@@H]2O[C@H](CO)[C@@H](O)[C@H]2O)cc1OCc1ccccc1`, the MIC with Human alphaherpesvirus 1 [1] and in the series with Human alphaherpesvirus 1 [2] was > 600 µM each time. In addition, the inhibition result in series [3] and in series [4] was “inactive” throughout.

On to `O=c1[nH]c(=O)n([C@@H]2O[C@H](CO)[C@@H](O)[C@H]2O)cc1OCc1ccc([N+](=O)[O-])cc1`, for which the MIC with Human alphaherpesvirus 1 [1] and with Human alphaherpesvirus 1 [2] was > 600 µM throughout. In addition, the inhibition entry in series [3] and in series [4] was “inactive” throughout.

Consider `C=CCOc1cn([C@H]2C[C@H](O)[C@@H](CO)O2)c(=O)[nH]c1=O`, for which the MIC worked out at 14 µM (≈ 3.98 µg/mL) in the series on Human alphaherpesvirus 1 [1] and 140 µM (≈ 39.8 µg/mL) in the series on Human alphaherpesvirus 1 [2]. For the same compound, the inhibition entry in series [3] and in series [4] was “inactive” throughout.

For the compound `Nc1ncnc2c1ncn2[C@@H]1O[C@H](CO)[C@@H](O)[C@@H]1O` [VIDARABINE], the MIC in the series with Human alphaherpesvirus 1 [1] stood at 14 µM (≈ 3.74 µg/mL); with Human alphaherpesvirus 1 [2], 3.5 µM (≈ 0.935 µg/mL).

As to `O=c1[nH]c(=O)n([C@H]2C[C@H](O)[C@@H](CO)O2)cc1I` [IDOXURIDINE], the MIC in the series on Human alphaherpesvirus 1 [1] was 1.4 µM (≈ 0.496 µg/mL); in the series on Human alphaherpesvirus 1 [2] it was 0.35 µM (≈ 0.124 µg/mL). Further, in series [7], the Activity result is listed as “Toxic”.

As to `NC(=O)COc1cn([C@@H]2O[C@H](CO)[C@@H](O)[C@H]2O)c(=O)[nH]c1=O`, the MIC in the series with Human alphaherpesvirus 1 [1] and in the series on Human alphaherpesvirus 1 [2] was > 600 µM each time. Also, the inhibition result in series [3] and in series [4] was “inactive” in each case.

Turning to `C=CCOc1cn([C@@H]2O[C@H](CO)[C@@H](O)[C@H]2O)c(=O)[nH]c1=O`, the MIC with Human alphaherpesvirus 1 [1] and in the series with Human alphaherpesvirus 1 [2] was > 600 µM in each case. Besides, the inhibition result in series [3] and in series [4] was “inactive” in each case.

For the compound `Cc1ccc(COc2cn([C@@H]3O[C@H](CO)[C@@H](O)[C@H]3O)c(=O)[nH]c2=O)cc1`, the MIC with Human alphaherpesvirus 1 [1] and in the series with Human alphaherpesvirus 1 [2] was > 600 µM throughout. Moreover, the inhibition entry in series [3] and in series [4] was “inactive” throughout.
